In PMC6889220 (ACS chemical neuroscience, 2019):
Where two headings read alike, the source gives them in different places.

Legend:
[1] = molecular target: human serum albumin (hSA) (Homo sapiens, UniProt P02768); test: Isothermal titration calorimetry with human serum albumin; format: binding
Method in brief: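 The calorimeter cell held 20 μM human serum albumin in PBS (150 mM NaCl, 20 mM sodium phosphate, pH 7.4), with ddH2O in the reference cell. The titrant was 0.22 mM test compound, made as a filtered saturated PBS solution with concentration checked by UV absorbance. Injections were spaced 300 s apart at 30 °C. Data were corrected for heats of dilution and fitted to a single set of independent sites. Ka from triplicate runs was averaged.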

recombinant human α2A -R = molecular target: T1, recombinant human α2A -R (Homo sapiens, UniProt P08913); test: [3H]clonidine radioligand competitive binding assay; conditions: Kd with the Cheng–Prusoff correction, 15 nM [3H]-clonidine
T1 sequence (P08913 1-465): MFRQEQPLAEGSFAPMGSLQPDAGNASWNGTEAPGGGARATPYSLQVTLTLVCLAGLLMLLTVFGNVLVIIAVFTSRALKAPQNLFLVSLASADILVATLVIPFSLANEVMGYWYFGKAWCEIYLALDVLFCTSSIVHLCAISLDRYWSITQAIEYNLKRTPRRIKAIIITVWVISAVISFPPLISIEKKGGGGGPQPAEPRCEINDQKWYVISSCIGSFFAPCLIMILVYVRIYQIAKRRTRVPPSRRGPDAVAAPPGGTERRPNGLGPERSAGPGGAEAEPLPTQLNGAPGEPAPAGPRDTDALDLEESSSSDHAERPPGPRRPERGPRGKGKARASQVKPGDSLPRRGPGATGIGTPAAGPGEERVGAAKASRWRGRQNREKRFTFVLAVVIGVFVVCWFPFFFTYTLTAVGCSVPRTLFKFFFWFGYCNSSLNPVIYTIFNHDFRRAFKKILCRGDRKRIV

[2] = molecular target: T2, human α2A adrenergic receptor (Homo sapiens, UniProt P08913); test: [35S]GTPγS binding assay; format: biochemical; conditions: 1 μM RX 821002 (selective α2 antagonist)
T2 sequence (P08913 1-465): T1 sequence (P08913 1-465)

Xenopus laevis tadpoles = test: Hypnotic activity Xenopus laevis tadpole bioassay; format: in vivo; conditions: for EC50: Xenopus laevis
Method in brief: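 Albino tadpoles at stages 45–47, 10 per dish, kept at 21–22 °C. They were exposed for 30 min to graded concentrations of test compound, with or without 10 μM atipamezole, in E3 artificial pond water containing <0.01% (v/v) DMSO. Loss of spontaneous movement was scored. Animals were then moved to fresh pond water and watched for toxicity. Each concentration was run in triplicate and reported as mean ± SEM.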

albumin = conditions: cited from earlier work
[3] = 0.5 h, read-out: hypnotic EC50 (loss of spontaneous movement)

human serum albumin (hSA), sequence (P02768 25-609): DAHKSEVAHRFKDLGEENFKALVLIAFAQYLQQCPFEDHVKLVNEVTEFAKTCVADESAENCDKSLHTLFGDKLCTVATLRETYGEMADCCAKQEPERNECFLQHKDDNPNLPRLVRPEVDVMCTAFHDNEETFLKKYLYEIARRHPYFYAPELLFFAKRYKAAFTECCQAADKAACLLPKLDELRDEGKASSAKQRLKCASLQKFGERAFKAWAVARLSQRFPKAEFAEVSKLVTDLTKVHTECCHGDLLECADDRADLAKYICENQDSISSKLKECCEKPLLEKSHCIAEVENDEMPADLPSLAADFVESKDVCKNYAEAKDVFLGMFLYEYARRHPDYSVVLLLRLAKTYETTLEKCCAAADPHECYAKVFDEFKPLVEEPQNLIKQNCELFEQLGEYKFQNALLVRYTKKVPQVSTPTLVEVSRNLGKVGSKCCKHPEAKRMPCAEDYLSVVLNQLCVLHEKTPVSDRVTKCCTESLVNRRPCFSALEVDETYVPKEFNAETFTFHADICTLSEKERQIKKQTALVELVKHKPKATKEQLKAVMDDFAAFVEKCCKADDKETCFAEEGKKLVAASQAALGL

Row | Compound | Kd [1] [nM] | Kd (recombinant human α2A -R; with UV exposure (350 nm light, 30 min)) [nM] | Kd (recombinant human α2A -R; without UV) [nM] | α2A-R activity in the presence of RX 821,002 [2] | EC50 (Xenopus laevis tadpoles; [3]) [nM] | toxicity in Xenopus tadpoles (Xenopus laevis tadpoles; observed after transfer to fresh pond water) | fraction bound to albumin in plasma (albumin) [%] | EC50 (Xenopus laevis tadpoles; read-out: behavioral EC50 in Xenopus tadpoles) [nM]
1 | CC(c1cccc(C2(C(F)(F)F)N=N2)c1)c1cnc[nH]1 (stereo not drawn) [azi-medetomidine, 5-(1-(3-(3-(trifluoromethyl)-3H-diazirine-3-yl)phenyl)ethyl)-1H-imidazole] | 29000 | 3.68 | 2.1 | eliminated all α2A -R activity | 4650 | did not display any frank toxicity |  | 
2 | Cc1cccc([C@H](C)c2cnc[nH]2)c1C [dexmedetomidine, reference compound] |  |  |  |  | 860 |  | > 90 | 800
